The values that follow come from article PMC8122083 (ACS infectious diseases, 2021).

Converted amounts (≈) assume the structure as drawn. Like-named read-outs stand apart in the source and are kept apart here. Bounds are passed on as bounds.

Data set [1] relates to H. pylori ATCC 43504. The experiment in a line: H. pylori IC50 dose response. The data set is classed as cell-based. To be noted: for IC50: Helicobacter pylori; for fold increase in potency: ATCC 43504 (stated for both strains), lead compounds relative to hits.
Data set [2] relates to panel of representative Gram-negative and Gram-positive species, including commensals. Nature of the data set: MIC against panel of representative Gram-negative and Gram-positive species. The data set is classed as cell-based.
Data set [3] relates to H. pylori SS1. Nature of the data set: H. pylori IC50 dose response. The data set is classed as cell-based. Conditions: for IC50: Helicobacter pylori; for fold increase in potency: SS1 (stated for both strains), lead compounds relative to hits.
A short description of data set [4]: Cytotoxicity assay. The format is cell-based. To be noted: human, FaDu cells. The procedure, abridged: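 FaDu cells, maintained per ATCC protocols, were seeded in EMEM with 10% FBS at 3 x 10^5 cells/ml and grown 24 h at 37°C, 5% CO2. Medium was replaced with two-fold serial dilutions of test compound in fresh medium for 72 h, then with FBS-free EMEM plus resazurin (final 0.15 mM) for 3-5 h. Fluorescence read at ex 540/em 590 nm. IC50 fitted from percent inhibition versus growth controls, converted to pIC50, and reported as mean ± S.E.M.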

Data set [5] concerns H. pylori. Conditions: cited from earlier work.
Data set [6] relates to H. pylori HM-274 resistant isolates. Nature of the data set: MIC of spontaneous resistant mutants of H. pylori HM-274. To be noted: two spontaneous mutants selected at twice the MIC of 28. The format is cell-based.
Data set [7] concerns H. pylori. Nature of the data set: H. pylori IC50 of high-throughput screening hits. The data set is classed as cell-based. Conditions: Helicobacter pylori, read-out: H. pylori IC50.
Data set [8] relates to H. pylori. Nature of the data set: H. pylori murine infection model. The data set is classed as in vivo, mouse. To be noted: compared to metronidazole control.
Data set [9] is described as follows: Solubility. The format is physicochemical.
Data set [10] can be described thus: Mouse pharmacokinetics. The data set is classed as in vivo, mice.
The test system of data set [11] is H. pylori SS1. The experiment in a line: ex vivo H. pylori infection model. Set-up: species or system mouse. To be noted: 0.6 μg/mL (1.6μM), 24 hours.
Where [12] appears, read: ATCC43504, read-out: H. pylori ATCC 43504 pIC50 (converted).
[13] abbreviates: SS1, read-out: H. pylori SS1 pIC50 (converted).

Usually MIC stands for the lowest concentration that inhibits growth of the organism. As to `COc1ccc([C@H](CO)Nc2ncnc3sc(-c4ccccc4)cc23)c(F)c1` [Compound 29, (R)-2-(2-fluoro-4-methoxyphenyl)-2-((6-phenylthieno[2,3-d]pyrimidin-4-yl)amino)ethan-1-ol], the IC50 was 0.02 µM in [1] (setting [12]) and 0.0126 µM in data set [3] (setting [13]). The molecule further displayed an MIC in data set [2] of at least 16 mg/L. For the same molecule, the IC50 at 72 h in data set [4] was 31.6 µM.
As for `CC[C@H]1OC(=O)[C@H](C)[C@@H](O[C@H]2C[C@@](C)(OC)[C@@H](O)[C@H](C)O2)[C@H](C)[C@@H](O[C@@H]2O[C@H](C)C[C@H](N(C)C)[C@H]2O)[C@](C)(OC)C[C@@H](C)C(=O)[C@H](C)[C@@H](O)[C@]1(C)O` [clarithromycin], the “H. pylori minimum inhibitory concentration (MIC)” value in data set [5] is 0.008 mg/L.
In the case of `OC[C@H](Nc1ncnc2sc(-c3ccccc3)cc12)c1ccccc1` [Compound 28, (R)-2-phenyl-2-((6-phenylthieno[2,3-d]pyrimidin-4-yl)amino)ethan-1-ol], the IC50 is 0.023 µM in data set [1] (ATCC43504), 0.0251 µM in data set [1] (setting [12]) and 0.01 µM in data set [3] (setting [13]). Moreover, in data set [6], the “MIC of resistant isolates relative to wildtype” value is recorded as 8 fold. In data set [2], the MIC was at least 16 mg/L. The same molecule returned an IC50 at 72 h in data set [4] of under 20 µM.
Turning to `COc1ccc([C@H](CN)Nc2ncnc3sc(-c4ccccc4)cc23)cc1F` [Compound 31, (R)-1-(3-fluoro-4-methoxyphenyl)-N^1-(6-phenylthieno[2,3-d]pyrimidin-4-yl)ethane-1,2-diamine], the “fold increase in H. pylori IC50 on substituting hydroxyl for primary amine” value in data set [1] (ATCC 43504, relative to 30) is over 79 fold; in [3] (SS1, relative to 30), over 79 fold. The figures for the IC50 in data set [1] (setting [12]) and in data set [3] (setting [13]) were 3.16 µM and 1 µM, respectively. In data set [2], this molecule registered an MIC of at least 16 mg/L. In data set [4], this molecule gave an IC50 at 72 h of 50.1 µM.
For `OCCCNc1ncnc2sc(-c3ccccc3)cc12` [Compound 1, 3-((6-phenylthieno[2,3-d]pyrimidin-4-yl)amino)propan-1-ol], the IC50 is 1.58 µM in [1] (setting [12]), 1.55 µM in data set [7] and 1.58 µM in data set [3] (setting [13]). In addition, the IC50 at 72 h in [4] was 126 µM.
For orientation: solubility means how much of the substance goes into solution per volume. Read a low solubility as little dissolved substance. One may read the AUC as the area under the concentration-time curve, a measure of exposure. A high value points to more exposure. For the molecule `COc1ccc(C(CO)Nc2ncnc3sc(-c4ccccc4)cc23)cc1` (stereo not shown) [Compound 25, 2-(4-methoxyphenyl)-2-((6-phenylthieno[2,3-d]pyrimidin-4-yl)amino)ethan-1-ol], the “fold increase in potency” value in data set [1] and in data set [3] was over 69 fold each time. In addition, the IC50 is 0.021 µM in data set [1] (ATCC43504), 0.02 µM in data set [1] (setting [12]) and 0.02 µM in data set [3] (setting [13]). Moreover, the “efficacy in H. pylori murine infection model” value in data set [8] (25 mg/kg (IP)), in data set [8] (50 mg/kg (IP)) and in [8] (50 mg/kg (PO)) was “did not show efficacy” throughout. The concentration in solution in [9] (solubility) was 1 µM (≈ 0.377 µg/mL). In [10] (mice, oral (PO), compared with IP), the “exposure upon oral dosing” value is given as “lower exposure”. The AUC in [10] (mouse, plasma, ip, 50 mg/kg) came out at 31.9 µg·h/mL. In addition, in data set [2], the MIC was at least 16 mg/L. Besides, the “effectiveness in ex vivo model” value in data set [11] is on record as “highly effective”. In data set [11] (10 samples), the “samples with colony counts below the limit of detection” value is reported as 6 of the 10. In addition, in data set [4], the IC50 at 72 h is 398 µM.
Regarding `COc1ccc([C@H](CO)Nc2ncnc3sc(-c4ccccc4)cc23)cc1` [Compound 26, (R)-2-(4-methoxyphenyl)-2-((6-phenylthieno[2,3-d]pyrimidin-4-yl)amino)ethan-1-ol], the “fold increase in potency” value in [1] and in [3] was over 69 fold throughout. The IC50 in data set [1] (ATCC43504) is 0.01 µM; in data set [1] (setting [12]), 0.01 µM; in [3] (SS1), 0.0068 µM; in data set [3] (setting [13]), 0.00631 µM. The MIC in data set [2] was at least 16 mg/L. This molecule also gave an IC50 at 72 h in [4] of 15.8 µM.
As to `COc1ccc([C@@H](CO)Nc2ncnc3sc(-c4ccccc4)cc23)cc1` [Compound 27, (S)-2-(4-methoxyphenyl)-2-((6-phenylthieno[2,3-d]pyrimidin-4-yl)amino)ethan-1-ol], the IC50 in data set [1] (ATCC43504) was 0.053 µM; in [1] (setting [12]), 0.0501 µM; in [3] (SS1), 0.11 µM; in data set [3] (setting [13]) it was 0.1 µM. This molecule also gave an IC50 at 72 h in [4] of 50.1 µM.
Consider `OCCNc1ncnc2sc(-c3ccccc3)cc12` [Compound 9, 2-((6-phenylthieno[2,3-d]pyrimidin-4-yl)amino)ethan-1-ol], for which the IC50 in data set [1] (setting [12]) was 5.01 µM; in [3] (setting [13]), 2 µM. This molecule also had an IC50 at 72 h in [4] of 100 µM.
For `CC(C)C(CO)Nc1ncnc2sc(-c3ccccc3)cc12` (stereo not shown) [Compound 18, 3-methyl-2-((6-phenylthieno[2,3-d]pyrimidin-4-yl)amino)butan-1-ol], in that order: 3.16 µM, 0.794 µM and 50.1 µM.
The like results for `CN(CCCO)c1ncnc2sc(-c3ccccc3)cc12` [Compound 8, 3-(methyl(6-phenylthieno[2,3-d]pyrimidin-4-yl)amino)propan-1-ol] were, in that order, 15.8 µM, 6.31 µM and 100 µM.
`C[C@H](CO)Nc1ncnc2sc(-c3ccccc3)cc12` [Compound 13, (R)-2-((6-phenylthieno[2,3-d]pyrimidin-4-yl)amino)propan-1-ol]: the IC50 in data set [1] (setting [12]) was 0.158 µM; in [3] (setting [13]), 0.0316 µM. For the same molecule, the “fold greater potency than compound 1” value in data set [3] (H. pylori SS1) is 56 fold. The same molecule had an IC50 at 72 h in data set [4] of 31.6 µM.
For `COc1ccc([C@H](CO)Nc2ncnc3sc(-c4ccccc4)cc23)cc1F` [Compound 30, (R)-2-(3-fluoro-4-methoxyphenyl)-2-((6-phenylthieno[2,3-d]pyrimidin-4-yl)amino)ethan-1-ol], the IC50 in data set [1] (setting [12]) was 0.0158 µM; in [3] (setting [13]), 0.0126 µM. The molecule further came in with an MIC in data set [2] of at least 16 mg/L. Further, in data set [4], the IC50 at 72 h is 31.6 µM.
With `COc1ccc(CC(CO)Nc2ncnc3sc(-c4ccccc4)cc23)cc1` (stereo not shown) [Compound 24, 3-(4-methoxyphenyl)-2-((6-phenylthieno[2,3-d]pyrimidin-4-yl)amino)propan-1-ol], the IC50 was 0.126 µM in data set [1] (setting [12]) and 0.251 µM in [3] (setting [13]). Also, the IC50 at 72 h in data set [4] is 15.8 µM.
Consider `COCC(C)Nc1ncnc2sc(-c3ccccc3)cc12` (stereo not shown) [Compound 14, N-(1-methoxypropan-2-yl)-6-phenylthieno[2,3-d]pyrimidin-4-amine], for which the “fold less potent than compound 10” value in data set [1] (ATCC43504) was 29 fold. Also, the IC50 in data set [1] (setting [12]) was 1.26 µM; in [3] (setting [13]), 0.398 µM. In data set [4], this molecule had an IC50 at 72 h of 31.6 µM.
For `C[C@@H](CO)Nc1ncnc2sc(-c3ccccc3)cc12` [Compound 12, (S)-2-((6-phenylthieno[2,3-d]pyrimidin-4-yl)amino)propan-1-ol], the figures for the IC50 in data set [1] (setting [12]) and in data set [3] (setting [13]) were 5.01 µM and 2.51 µM, respectively. Also, in data set [4], the IC50 at 72 h was 251 µM.
The like results for `Cc1ccc(CCNc2ncnc3sc(-c4ccccc4)cc23)cc1C` [Compound 20, N-(3,4-dimethylphenethyl)-6-phenylthieno[2,3-d]pyrimidin-4-amine] were, in that order, 0.0794 µM, 0.501 µM and under 15.8 µM.
Take `OC[C@H](Nc1ncnc2scc(-c3ccccc3)c12)c1ccccc1` [Compound 40, (R)-2-phenyl-2-((5-phenylthieno[2,3-d]pyrimidin-4-yl)amino)ethan-1-ol]: the values for the IC50 in data set [1] (setting [12]) and in data set [3] (setting [13]) were 3.98 µM and 0.501 µM, respectively. In addition, the IC50 at 72 h in data set [4] was 31.6 µM.
